Assay results as given in PMC7723353 (Revista do Instituto de Medicina Tropical de São Paulo, 2020).

Tests used:
[1] = Cytotoxicity by MTT assay in Vero cells; format: cell-based; conditions: African green monkey, Vero cells (African green monkey kidney)
Method in brief: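 Vero cells at 2.7 × 10^5 cells/mL in MEM with 5% FBS, held 24 h at 37 °C, 5% CO2. Medium replaced by two-fold serial dilutions of test compound from DMSO stocks, or DMSO; medium-only cell controls. Incubation 4 days at 37 °C, then MTT (5 mg/mL solution) for 4 h. Formazan dissolved in DMSO, absorbance read at 540 nm. CC50 from % viability by regression.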

[2] = tested on: Zika virus (clinical isolate, IMT17); test: Anti-ZIKV viral plaque reduction assay in Vero cells; format: cell-based; conditions: for EC50: 96 h, read-out: Anti-ZIKV activity EC50; for Selectivity index (SI): ratio between cytotoxicity and antiviral activity (CC50/EC50), Vero cells
Method in brief: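 ZIKV clinical isolate IMT17 on Vero cells (1.5 × 10^5 cells/well, grown 24 h). Infection at 100 PFU/well for 1 h at 37 °C, 5% CO2, then PBS (pH 7.0) wash. Test compound at several concentrations in 2X MEM, 2% FBS, 50% high-viscosity CMC overlay. Ribavirin positive control; medium and DMSO controls. After 4 days, crystal violet stain; plaque counts give % inhibition, EC50 by non-linear regression; SI = CC50/EC50.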

Work on `CC(C)c1cc2c(cc1O)[C@@]1(C)CCC[C@@](C)(C=O)[C@@H]1CC2` [Compound 8, 18-oxoferruginol] yielded a CC50 at 4 days [1] of 35.1 ± 5.2 µM, an EC90 ([2]; Zika virus, Vero) of 20.8 ± 3.75 µM and an EC50 ([2]; Zika virus, Vero) of 2.6 ± 0.07 µM. The “Selectivity index (SI)” value [2] was 13.51.

In the case of `NC(=O)c1ncn([C@@H]2O[C@H](CO)[C@@H](O)[C@H]2O)n1` [Ribavirin, reference compound], the CC50 at 4 days [1] is reported as 2590 µM, the EC50 ([2]; Zika virus, Vero) is reported as 98.5 ± 6.46 µM and the “Selectivity index (SI)” value [2] is reported as 26.25.
